# Screens as filed in PubChem BioAssay.
# ABCG2 inh = inhibitors of human ABCG2 transporter, ABCB1 counter-screen | Q9UNQ0 | IgMXP3 cells, JC-1 efflux, flow cytometry | inhibition, % at 6.6 µM | 0.1% of 190,000 active;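 active means inhibition above 80%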;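 further: 0% = DMSO and 100% = nicardipine control wells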
#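 Test system: IgMXP3 (ABCG2) plus far-red-tagged CCRF-Adr (ABCB1) cells. Reagent: JC-1 dye as substrate. Timing: 10 min exposure at 25 °C with rotation, no wash. Measured by: flow cytometric JC-1 green MFI at 530 nm. Read-out: percent efflux inhibition, scaled nicardipine 100% to DMSO 0%. Control set: nicardipine and DMSO wells.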
# ABCB1 inh = human ABCB1 inhibition, ABCG2 as counter-screen | P08183 | inhibition, % at 6.6 µM | CCRF-Adr cells, JC-1 efflux, flow cytometry | 0.067% of 190,000 active; in the data active means inhibition above about 40%;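 further: 0% = vehicle and 100% = reference inhibitor; higher value means more JC-1 retained so stronger ABCB1 efflux block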
# Target sequence (P08183 whole entry, looked up): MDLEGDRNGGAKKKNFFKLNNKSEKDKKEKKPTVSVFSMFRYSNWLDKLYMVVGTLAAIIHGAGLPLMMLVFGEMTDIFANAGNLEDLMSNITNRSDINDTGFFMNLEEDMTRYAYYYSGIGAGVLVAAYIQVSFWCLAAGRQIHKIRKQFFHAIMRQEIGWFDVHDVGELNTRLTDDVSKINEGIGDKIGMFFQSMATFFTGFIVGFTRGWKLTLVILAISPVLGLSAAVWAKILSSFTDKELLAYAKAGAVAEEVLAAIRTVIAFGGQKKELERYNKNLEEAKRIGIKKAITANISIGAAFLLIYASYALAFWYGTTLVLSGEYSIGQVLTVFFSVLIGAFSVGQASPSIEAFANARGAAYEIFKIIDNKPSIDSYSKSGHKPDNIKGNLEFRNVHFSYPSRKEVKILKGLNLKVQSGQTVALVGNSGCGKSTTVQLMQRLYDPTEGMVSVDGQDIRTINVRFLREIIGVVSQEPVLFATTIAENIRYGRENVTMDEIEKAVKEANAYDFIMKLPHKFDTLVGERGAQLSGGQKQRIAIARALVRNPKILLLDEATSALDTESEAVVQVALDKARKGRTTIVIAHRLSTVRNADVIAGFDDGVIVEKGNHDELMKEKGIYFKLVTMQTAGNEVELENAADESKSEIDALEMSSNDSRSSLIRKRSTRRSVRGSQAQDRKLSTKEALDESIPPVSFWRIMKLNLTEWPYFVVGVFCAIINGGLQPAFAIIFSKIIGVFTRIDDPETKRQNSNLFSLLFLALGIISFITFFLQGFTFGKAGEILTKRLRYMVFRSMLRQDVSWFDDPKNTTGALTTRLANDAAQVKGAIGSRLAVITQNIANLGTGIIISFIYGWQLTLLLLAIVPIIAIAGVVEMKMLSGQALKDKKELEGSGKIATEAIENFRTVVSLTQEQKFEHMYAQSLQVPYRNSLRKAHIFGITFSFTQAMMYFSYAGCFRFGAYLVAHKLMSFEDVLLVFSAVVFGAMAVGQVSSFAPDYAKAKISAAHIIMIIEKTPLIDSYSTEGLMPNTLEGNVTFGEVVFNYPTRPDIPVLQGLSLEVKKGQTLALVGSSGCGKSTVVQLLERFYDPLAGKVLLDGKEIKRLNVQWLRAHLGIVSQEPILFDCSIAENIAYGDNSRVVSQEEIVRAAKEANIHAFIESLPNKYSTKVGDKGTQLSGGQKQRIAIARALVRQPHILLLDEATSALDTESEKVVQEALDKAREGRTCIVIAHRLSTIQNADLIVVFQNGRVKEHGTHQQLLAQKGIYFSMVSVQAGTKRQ
# KCC2 mod = modulates chloride dependent transport by human KCC2. 2.2% of 190,000 active. B-score of Tl+ flux slope (higher = more flux/activation; lower = inhibition) at 10 µM. KCC2 cells, thallium flux FluoZin-2 fluorescence. AID 1456;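 active means thallium flux slope and its plate-corrected score both differing from the plate sample mean at a set confidence after two filtering rounds, in either direction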;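 further: slope of fluorescence scaled to starting intensity during 10 to 20 s after thallium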
# PMI act hi M6P = increases human PMI activity with near-saturating mannose 6-phosphate; P34949; coupled PMI enzyme assay, resazurin fluorescence, 20 min; stronger effect = higher value; 1 = untreated enzyme, 0 = substrate-free blank; activation factor at 20 µM; 0.34% of 190,000 active;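 active means activation factor of 2 or more at 20 µM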
#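 Material: human phosphomannose isomerase with PGI, G6PDH, diaphorase coupling enzymes / Reagent: Man-6-P substrate 1.0 mM / Dosing: single compound dose of 20 µM, 1% DMSO final / Incubation: enzyme reaction with compound 20 min at room temperature / Signal: resorufin fluorescence (Ex 544/Em 590 nm) from resazurin via diaphorase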
# ROMK mod = modulates human ROMK potassium channel activity; P48048; B-score at 10 µM; Tet-inducible ROMK, thallium flux fluorescence; actives lie on both sides; 2% of 130,000 active; AID 1918;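 active means signal ratio slope over the read window, or its plate-corrected B-score, at least 3 SD from the plate mean, either direction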;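 further: B-score of the F/F0 ratio slope over 7 to 12 s after thallium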
# PMI activator = phosphomannose isomerase (human) activation | 0.005% of 190,000 active | P34949 | purified human PMI, coupled resazurin fluorescence, 20 min; stronger effect = higher value; 1 = vehicle control, 0 substrate-free wells | activation factor at 20 µM;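 active means activation factor of 2 or more at 20 µM, relative to plate controls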
# KCC2 secondary = KCC2 (human) modulation, secondary assay | HEK293-KCC2, thallium flux, FluoZin2 fluorescence; stronger effect = higher value | shares compounds with KCC2 mod | 15% of 3,700 active | normalised thallium flux (F/F0 slope) at 10 µM;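 active means thallium flux slope above the same plate's solvent-only control mean plus 3 SD; inconclusive means the two replicate wells disagree; inactive means no significant difference from solvent-only control wells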
# KCC2 bumet counter = thallium flux persisting under bumetanide in KCC2 cells, counter-screen secondary assay. shares compounds with KCC2 mod. HEK293-KCC2 + bumetanide/ouabain, thallium flux FluoZin2; stronger effect = higher value. normalized thallium flux at 10 µM. 49% of 3,700 active;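 active means thallium entry rate above the same plate's blocked-transporter control wells by more than 3 SD; inconclusive means the two repeat wells disagree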;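 further: raw slope of fluorescence over initial fluorescence between 10 and 20 s after thallium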
# KCC2 secondary2 = confirmation of human KCC2 transport modulators. normalized thallium flux at 10 µM. HEK293-KCC2, thallium flux FluoZin2 fluorescence; actives lie on both sides; F/F0 rise rate, 10–20 s post-thallium. 23% of 3,700 active. shares compounds with KCC2 mod. AID 1715;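 active means thallium flux slope more than 3 SD above or below the plate's solvent-only control mean, mostly below; inconclusive means the two repeat wells disagreed; inactive means no significant shift from solvent-only controls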;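 further: raw slope with 0.1% DMSO as baseline and bumetanide as block control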
# HEK counter1 = counter-screen for KCC2 modulators: effect in parental HEK293 cells; shares compounds with KCC2 mod; thallium flux FluoZin2, ouabain; baseline-ratio fluorescence slope, 10–20 s after thallium; thallium flux rate (normalised fluorescence) at 10 µM; 46% of 3,700 active;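 active means thallium flux rate significantly above the same plate's solvent-only control wells, beyond their mean plus 3 SD; inconclusive means the two replicate wells gave conflicting results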
# KCC2 retest ouab = confirmation of human KCC2 modulators with ouabain | raw Tl+ flux slope (below DMSO = inhibition, above = activation) at 10 µM | HEK293-KCC2, thallium flux FluoZin2 fluorescence; bidirectional: low = inhibitor, high = activator | 48% of 3,700 active | shares compounds with KCC2 mod;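 active means thallium flux slope beyond 3 SD from same-plate DMSO control mean in most replicates, usually higher, sometimes lower; inconclusive means repeat tests gave conflicting results; inactive means no significant difference from controls in most replicates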;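 further: slope of initial-normalized fluorescence between seconds 10 and 20 after thallium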
# HEK counter2 = acts in parental HEK cells, second KCC2 counter-screen | HEK293 parental, thallium flux FluoZin-2 fluorescence slope | shares compounds with KCC2 mod | thallium flux slope at 10 µM | 33% of 3,700 active;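 active means thallium flux slope above the same plate's solvent-control mean plus 3 SD in both duplicate wells; inconclusive means duplicate wells that disagreed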;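 further: run without ouabain in cells lacking the KCC2 cotransporter; slope of fluorescence scaled to its starting value between 10 and 20 s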
# Starred values were filed as active, the others as inactive; ? = inconclusive; . = no result shown. Rows were chosen to be rich in hits. Some 3.3% of all compounds tested hit in one or more screens of this group.
SMILES,ABCG2 inh,ABCB1 inh,KCC2 mod,PMI act hi M6P,ROMK mod,PMI activator,KCC2 secondary,KCC2 bumet counter,KCC2 secondary2,HEK counter1,KCC2 retest ouab,HEK counter2
O=[N+]([O-])c1ccccc1/C=C/C=N/n1c(-c2ccccc2)n[nH]c1=S,-2.2,-0.8,9.28*,1.1,0.804,1.1,0.0128*,0.0949*,0.0331,0.0112*,0.0409*,0.0118*
Cc1ccc(-c2cc(-c3n[nH]c(=S)n3C)c3ccccc3n2)cc1,-1.2,-0.5,10.7*,1,0.412,1,0.00915,0.0444*,0.0312,0.0122*,?,?
c1ccc(-c2csc(Cc3nnc4n3CCCCC4)n2)cc1,8.5,1.9,-1.8,0.9,.,0.9,0.00614,0.00558,0.0274,0.00651,0.014*,0.00958
CC1(C)CNC(=O)c2sc(N3CCOCC3)nc2C1,0.5,0.2,.,0.9,-1.33,0.9,.,.,.,.,.,.
O=C(Nc1nnc(-c2ccc(Cl)cc2)o1)C1CCCCC1,.,.,5.26*,.,.,.,0.00545,0.0217*,0.035,0.0151*,0.0285*,0.018*
Cc1cccc(NC(=S)N/N=C/c2ccc3c(c2)OCO3)c1,-1.9,-0.3,10.2*,1.1,0.00783,1,0.0113,0.0155*,0.0341,0.0277*,0.0271*,?
N#Cc1cc2c([nH]c1=S)CCCCCC2,-1.8,-0.5,6.44*,2.1*,.,1.3,0.0128*,0.0216*,0.03,0.0134*,?,?
O=C(CN1C(=O)NC2(CCCCCC2)C1=O)c1ccc2c(c1)OCCO2,2.8,1.3,.,0.9,1.04,0.8,0.00991,0.0139*,0.0339,?,0.0222,0.0109
COc1ccc(-c2n[nH]c(=S)n2/N=C/C=C\c2ccccc2OC)cc1,-1.6,-1.0,1.03,0.9,.,0.7,.,.,.,.,.,.
COc1ccccc1NC(=O)CSCc1nc2ccccc2[nH]1,-0.1,-2.0,1.44,1.1,.,0.9,.,.,.,.,.,.
O=C(COc1ccc2ccccc2c1)N/N=C/c1ccccn1,6.6,0.9,-3.78*,0.8,-1.04,0.8,0.00484,0.00507,0.0249*,0.00702,?,0.0103
CCOC(=O)C1CCN(C(=O)COc2ccc(Br)cc2Br)CC1,6.7,2.1,-0.026,1,-0.346,1,.,.,.,.,.,.
Cc1ccc(C(=O)NC(=S)NCC2CCCO2)cc1Br (centres undefined),0.3,0.2,12*,1,-1.55,1,0.01,0.0225*,0.0343,0.0279*,0.0275*,0.0121
O=C(Nc1cccc(F)c1)NC1(C(=O)N2CCOCC2)CCCCC1,-0.5,0.0,-0.0371,0.9,1.34,1,.,.,.,.,.,.
CC(C)Cn1cc(C(=O)N2CCN(c3ccccn3)CC2)c2c3ccccc3n(C)c2c1=O,2.4,2.0,.,0.9,.,1,0.00903,0.00588,0.0302,0.00681,0.034,0.01
O=C(c1ccc(CS(=O)(=O)c2c(Cl)cccc2Cl)o1)N1CCCC1,0.8,0.4,-3.31,1,.,1,.,.,.,.,.,.
O=C(Nc1nc(-c2ccccc2)ns1)c1ccncc1,.,.,1.47,.,0.0571,.,.,.,.,.,.,.
